Experimental data collected from several papers.
Target: Serine/threonine-protein kinase TBK1 (TBK1, Homo sapiens, UniProt Q9UHD2)
Observed: enzyme activity
Action: inhibitor
One construct used (Q9UHD2 1-729): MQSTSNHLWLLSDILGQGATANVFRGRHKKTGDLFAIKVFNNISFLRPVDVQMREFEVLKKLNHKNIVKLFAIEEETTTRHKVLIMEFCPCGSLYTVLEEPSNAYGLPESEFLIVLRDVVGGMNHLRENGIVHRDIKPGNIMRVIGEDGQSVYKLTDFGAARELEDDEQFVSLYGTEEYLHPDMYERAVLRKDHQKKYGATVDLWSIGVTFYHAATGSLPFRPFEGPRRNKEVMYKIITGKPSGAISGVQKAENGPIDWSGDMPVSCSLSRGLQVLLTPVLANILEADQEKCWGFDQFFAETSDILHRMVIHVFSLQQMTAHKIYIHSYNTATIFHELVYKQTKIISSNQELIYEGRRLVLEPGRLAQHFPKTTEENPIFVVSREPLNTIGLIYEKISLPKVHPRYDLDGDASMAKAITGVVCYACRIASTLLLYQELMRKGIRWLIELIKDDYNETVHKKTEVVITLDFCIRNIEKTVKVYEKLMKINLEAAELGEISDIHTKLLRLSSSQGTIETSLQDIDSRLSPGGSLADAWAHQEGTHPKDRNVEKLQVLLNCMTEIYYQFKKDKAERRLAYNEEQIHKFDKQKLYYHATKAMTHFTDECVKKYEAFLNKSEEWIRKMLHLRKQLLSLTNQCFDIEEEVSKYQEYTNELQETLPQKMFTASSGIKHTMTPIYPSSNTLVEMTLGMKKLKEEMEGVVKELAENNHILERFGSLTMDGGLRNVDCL

Compound	technique	tested at	remaining activity [%]
CC(C)(O)[C@H]1CC[C@H](Nc2ccc3ncc(-c4cccc(C(F)(F)F)c4)n3n2)CC1	–	1 µM	102
NS(=O)(=O)c1ccc(CNc2nc(Nc3cccc(CN4CCOCC4)c3)ncc2Br)cc1	radiometric	1 µM	4
COc1cc(Nc2cnc(C#N)c(O[C@H](C)CN(C)C)n2)ncc1-c1cnn(C)c1	radiometric	1 µM	71
Cc1sc(C(=O)NC2COC2)cc1-n1cc(NC(=O)Nc2c(F)cccc2Cl)cn1	–	10 µM	97.8
Cc1nn(CC(F)(F)F)cc1Nc1nccc(NCc2ccc(S(N)(=O)=O)cc2)n1	radiometric	1 µM	49
CCCOc1ccc(OC)c(F)c1C(=O)c1ccc(C(=O)N[C@@H]2CNC[C@H]2NC(=O)c2ccc3[nH]ncc3c2)cc1	–	10 µM	82
CCN(CC)c1ccc(C2=NNC(=O)CC2C)cc1[N+](=O)[O-] (stereo not shown)	–	10 µM	104
CC(C)(C)c1nc(-c2cccc(NS(=O)(=O)c3c(F)cccc3F)c2F)c(-c2ccnc(N)n2)s1	radiometric	1 µM	88
Brc1cnc(Nc2cccc(CN3CCOCC3)c2)nc1NCCc1c[nH]cn1	radiometric	1 µM	21
CC(C)(C)C(=O)c1sc(NC2CCCCC2)nc1N	–	10 µM	95
O=C(Nc1cnn(-c2csc(C(=O)NC3COC3)c2)c1)Nc1ccccc1Cl	–	5 µM	102
Cn1c(=O)n(-c2ccc(C(C)(C)C#N)cc2)c2c3cc(-c4cnc5ccccc5c4)ccc3ncc21	–	10 µM	107
Nc1nc(NC2CCCCC2)sc1C(=O)c1ccccc1	–	10 µM	88
